One assay has as its system PAM-RAS (Mus musculus). As to the kind of experiment: Inhibitory activity against PAM-RAS cell line.
For the next assay, the system named is Jurkat. As to the kind of experiment: Inhibitory activity against JURKAT cell line. It is filed as functional, cell-based, Homo sapiens. The method, boiled down: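 Compounds were added at 0–100 µM final (ethanol or DMSO vehicle, ≤10%) for 24 h. MTT was added to 1 mg/mL for 5 h at 37 °C and absorbance read at 520 nm. IC50 came from % survival vs concentration curves, in quadruplicate.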

A further assay deals with GLIOMA#112. As to the kind of experiment: Inhibitory activity against GLIOMA#112 cell line. It is filed as functional, cell-based, Homo sapiens. The method in brief:
(§1)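 Cells were seeded at 10^4/well and treated 24 h with compounds at 0–100 µM final (solvent ≤10%). Survival was measured by MTT reduction (1 mg/mL, 5 h) read at 520 nm. IC50 came from survival–concentration curves, in quadruplicate.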

The test system of another assay is GLIOMA#108. As to the kind of experiment: Inhibitory activity against GLIOMA#108 cell line. It is filed as functional, cell-based, Homo sapiens. The method, boiled down: as §1
A further assay relates to PAM. As to the kind of experiment: Inhibitory activity against PAM cell line. It is filed as functional, cell-based, Mus musculus. The method in brief:
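Murine keratinocytes, normal Pam and H-ras-transformed Pam-Ras, were grown in DMEM with 10% FCS and 2 mM glutamine. They were seeded at 10^4 cells/well, preincubated 3–4 h, then given compounds at 0–100 µM final for 24 h. MTT was added to 1 mg/mL for 5 h at 37 °C and absorbance read at 520 nm. IC50 came from % survival vs concentration plots, in quadruplicate.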

The test system of another assay is HeLa. As to the kind of experiment: Inhibitory activity against HeLa cell line. The assay is classed as functional, cell-based, Homo sapiens. The method, boiled down:
(§2)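 HeLa cervical carcinoma cells were grown in DMEM with 10% FCS, and NIH 3T3 cells in DMEM with 10% newborn calf serum. Both were seeded at 10^4 cells/well and exposed 24 h to compounds at 0–100 µM final (ethanol or DMSO ≤10%). MTT was added to 1 mg/mL for 5 h at 37 °C and A520 read. IC50 came from survival curves, in quadruplicate.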

The next assay relates to NIH3T3. As to the kind of experiment: Inhibitory activity against 3T3 cell line. The assay is classed as functional, cell-based, Mus musculus. The method, boiled down: as §2

“And” between values parts separate entries of the source, which are not always exact repeats. Identical values can stand only once.

As for “Tetrameric orthopalladated p-isopropylbenzaldehyde thiosemicarbazone”, the IC50 (usually the concentration needed to halve the response being measured) in the assay on PAM-RAS (Mus musculus) (pam-ras) is 37 µM and 5 µM; in the assay on Jurkat, 6 µM and 7 µM; in the assay on GLIOMA#112 (glioma#112), 50 µM and 35 µM; in the assay on GLIOMA#108 (glioma#108), 40 µM and 62 µM.

Consider `COc1cccc2c1C(=O)c1c(O)c3c(c(O)c1C2=O)C[C@@](O)(C(=O)CO)C[C@@H]3O[C@H]1C[C@H](N)[C@H](O)[C@H](C)O1` [DOXORUBICIN], for which the IC50 in the assay with PAM-RAS (Mus musculus) (Mus musculus, PAM-RAS) amounted to 156 µM; in the assay on PAM (Mus musculus, PAM), 150 µM.

With “Tetrameric orthoplatinated p-isopropylbenzaldehyde thiosemicarbazone”, the IC50 with HeLa came out at 20 µM; with PAM-RAS (Mus musculus) (pam-ras), 9 µM; with PAM (pam) it was 30 µM; in the assay on Jurkat, 7 µM; in the assay on GLIOMA#112 (glioma#112), 27 µM; in the assay with NIH3T3, 21 µM. In addition, the half-inhibitory concentration (IC50) in the assay with GLIOMA#108 (glioma#108) was 54 µM.

Consider CISPLATIN, for which the IC50 with HeLa is 7 µM; in the assay with PAM-RAS (Mus musculus) (pam-ras), 165 µM; in the assay on PAM (pam), 164 µM; in the assay on Jurkat, 22 µM; with GLIOMA#112 (glioma#112) it was 120 µM; with NIH3T3 it was 35 µM. Besides, in the assay with GLIOMA#108 (glioma#108), half-maximal inhibition (IC50) was put at 86 µM.

Take `COc1cc([C@@H]2c3cc4c(cc3[C@@H](O[C@@H]3O[C@@H]5CO[C@@H](C)O[C@H]5[C@H](O)[C@H]3O)[C@H]3COC(=O)[C@H]23)OCO4)cc(OC)c1O` [ETOPOSIDE]: the IC50 stood at 136 µM with PAM-RAS (Mus musculus) (Mus musculus, PAM-RAS); 180 µM with PAM (Mus musculus, PAM); 62 µM in the assay with GLIOMA#112 (Homo sapiens, GLIOMA#112); 76 µM with GLIOMA#108 (Homo sapiens, GLIOMA#108).

The values are drawn from ChEMBL document CHEMBL1131529, “Novel tetranuclear orthometalated complexes of Pd(II) and Pt(II) derived from p-isopropylbenzaldehyde thiosemicarbazone with cytotoxic activity in cis-DDP resistant tumor cell lines. Interaction of these complexes with DNA” (J Med Chem, 1998).
